Measured values as given in ChEMBL document CHEMBL4033794, “Discovery of Trifluoromethyl Glycol Carbamates as Potent and Selective Covalent Monoacylglycerol Lipase (MAGL) Inhibitors for Treatment of Neuroinflammation” (J Med Chem, 2018).
The source made the active and inactive calls. The rule behind the calls is not given here.

What was measured:
Monoglyceride lipase = molecular target: T1, Monoglyceride lipase (Homo sapiens, UniProt Q99685); assay: Inhibition of recombinant human MAGL using fluorogenic-7HCA as substrate preincubated for 30 mins followed by substrate addition measured after 60 mins by fluorescence based assay
T1 sequence (Q99685 whole entry): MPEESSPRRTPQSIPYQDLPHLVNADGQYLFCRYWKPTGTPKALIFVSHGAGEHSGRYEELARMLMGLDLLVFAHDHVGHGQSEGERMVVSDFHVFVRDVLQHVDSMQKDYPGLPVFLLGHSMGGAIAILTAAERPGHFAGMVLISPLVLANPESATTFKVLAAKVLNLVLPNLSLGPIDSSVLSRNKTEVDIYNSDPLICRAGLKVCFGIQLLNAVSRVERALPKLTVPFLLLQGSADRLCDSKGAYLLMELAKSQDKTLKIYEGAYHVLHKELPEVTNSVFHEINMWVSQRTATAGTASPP

[1] = molecular target: T2, Fatty-acid amide hydrolase 1 (Homo sapiens, UniProt O00519); assay: Inhibition of recombinant human FAAH using fluorogenic arachidonoyl-AMC as substrate preincubated for 30 mins followed by substrate addition measured after 60 mins by fluorescence based assay
T2 sequence (O00519 whole entry): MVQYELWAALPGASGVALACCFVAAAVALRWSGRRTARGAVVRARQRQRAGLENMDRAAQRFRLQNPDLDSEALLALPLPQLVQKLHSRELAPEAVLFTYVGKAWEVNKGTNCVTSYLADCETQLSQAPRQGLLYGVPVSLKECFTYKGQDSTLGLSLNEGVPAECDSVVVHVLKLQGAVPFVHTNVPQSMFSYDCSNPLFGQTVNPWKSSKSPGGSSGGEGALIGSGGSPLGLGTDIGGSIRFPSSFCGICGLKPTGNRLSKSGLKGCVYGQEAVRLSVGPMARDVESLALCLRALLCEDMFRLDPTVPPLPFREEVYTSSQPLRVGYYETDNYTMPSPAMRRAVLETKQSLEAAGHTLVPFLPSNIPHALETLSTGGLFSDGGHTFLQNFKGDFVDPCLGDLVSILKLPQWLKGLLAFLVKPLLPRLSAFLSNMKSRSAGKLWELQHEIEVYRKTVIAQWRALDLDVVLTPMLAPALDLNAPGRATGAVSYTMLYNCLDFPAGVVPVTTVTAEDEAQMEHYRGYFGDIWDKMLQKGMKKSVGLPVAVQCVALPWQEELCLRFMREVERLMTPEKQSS
Outline: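 Human recombinant FAAH (0.0125 U final) in 50 mM Tris pH 9.0, 1 mM EDTA, preincubated 30 min at room temperature with compound (30 μM to 0.3 nM final); arachidonoyl-AMC 5 μM added, 60 min reaction, read Ex/Em 355/460. Inhibition vs no-compound and full-inhibition controls; four-parameter fit; geometric mean of ≥3 experiments.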

[2] = Lipophilicity, log D of the compound by HPLC analysis; type: physicochemical
Outline: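 LogD determined by an HPLC-based (eLogD) method.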

[3] = molecular target: T3, Monoglyceride lipase (Homo sapiens) (UniProt Q99685); assay: Inhibition of recombinant human MAGL assessed as Kintact to Ki ratio using fluorogenic-7HCA as substrate measured after 60 mins by fluorescence based assay
T3 sequence (whole entry): T1 sequence (Q99685 whole entry)
Outline: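 Same MAGL fluorogenic setup (88 pM enzyme, 5 μM 7-HCA, HEPES pH 7.4 buffer) but substrate added immediately without preincubation; fluorescence read every minute to obtain progress curves across decreasing inhibitor concentrations; kobs derived per concentration and kinact/KI taken from plot of kobs versus concentration.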

[4] = Intrinsic clearance in human liver microsomes; type: ADME, microsome; settings: read-out: CLH
Outline: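 Substrate depletion in human liver microsomes; intrinsic clearance scaled to mL/min/kg.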

Cocaine esterase = molecular target: T4, Cocaine esterase (Homo sapiens, UniProt O00748); assay: Inhibition of human CES2 at 10 uM
T4 sequence (O00748 whole entry): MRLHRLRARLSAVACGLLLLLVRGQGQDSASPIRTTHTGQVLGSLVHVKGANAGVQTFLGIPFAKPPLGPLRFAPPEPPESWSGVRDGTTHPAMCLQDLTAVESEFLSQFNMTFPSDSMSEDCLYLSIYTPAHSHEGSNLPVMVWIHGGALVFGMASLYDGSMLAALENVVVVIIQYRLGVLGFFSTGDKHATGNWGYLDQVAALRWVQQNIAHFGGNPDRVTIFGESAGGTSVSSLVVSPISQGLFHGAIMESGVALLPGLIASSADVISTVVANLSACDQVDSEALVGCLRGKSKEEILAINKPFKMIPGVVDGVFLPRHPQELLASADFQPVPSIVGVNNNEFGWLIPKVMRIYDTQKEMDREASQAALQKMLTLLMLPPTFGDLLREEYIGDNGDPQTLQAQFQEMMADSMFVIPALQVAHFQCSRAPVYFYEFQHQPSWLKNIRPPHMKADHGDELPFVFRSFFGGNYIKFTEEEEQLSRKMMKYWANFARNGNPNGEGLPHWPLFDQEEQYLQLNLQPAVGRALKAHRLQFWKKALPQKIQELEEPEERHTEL
Outline: (§1)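 Panel of 42 human serine hydrolases, each exposed to inhibitor at 10 µM; activity expressed as percent inhibition.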

[5] = molecular target: T5, Fatty-acid amide hydrolase 1 (Homo sapiens) (UniProt O00519); assay: Inhibition of human FAAH at 10 uM; outline: as §1
T5 sequence (whole entry): T2 sequence (O00519 whole entry)

Liver carboxylesterase 1 = molecular target: T6, Liver carboxylesterase 1 (Homo sapiens, UniProt P23141); assay: (§2) Inhibition of human CES1 at 10 uM; settings: 10 µM; outline: as §1
T6 sequence (P23141 whole entry): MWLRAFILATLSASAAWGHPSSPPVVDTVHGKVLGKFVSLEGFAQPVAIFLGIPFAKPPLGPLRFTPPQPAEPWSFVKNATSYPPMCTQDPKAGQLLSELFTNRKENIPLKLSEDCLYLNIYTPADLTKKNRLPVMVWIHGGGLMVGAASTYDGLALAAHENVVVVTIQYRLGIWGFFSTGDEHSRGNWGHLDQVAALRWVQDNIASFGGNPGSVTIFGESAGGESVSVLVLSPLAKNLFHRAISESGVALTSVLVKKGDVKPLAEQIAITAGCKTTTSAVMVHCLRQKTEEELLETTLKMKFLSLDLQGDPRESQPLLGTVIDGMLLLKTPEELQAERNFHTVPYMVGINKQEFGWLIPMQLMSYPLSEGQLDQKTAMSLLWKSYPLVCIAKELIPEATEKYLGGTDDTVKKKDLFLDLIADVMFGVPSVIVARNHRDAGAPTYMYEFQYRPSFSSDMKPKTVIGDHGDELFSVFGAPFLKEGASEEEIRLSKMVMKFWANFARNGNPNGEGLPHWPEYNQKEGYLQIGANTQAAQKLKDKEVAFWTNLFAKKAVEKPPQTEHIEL

[6] = Lipophilicity, log D of the compound at pH 7.4 by shake flask method; type: physicochemical; settings: buffer
[7] = molecular target: T7, Monoacylglycerol lipase ABHD6 (Homo sapiens) (UniProt Q9BV23); assay: Inhibition of human ABHD6 at 10 uM; outline: as §1
T7 sequence (whole entry): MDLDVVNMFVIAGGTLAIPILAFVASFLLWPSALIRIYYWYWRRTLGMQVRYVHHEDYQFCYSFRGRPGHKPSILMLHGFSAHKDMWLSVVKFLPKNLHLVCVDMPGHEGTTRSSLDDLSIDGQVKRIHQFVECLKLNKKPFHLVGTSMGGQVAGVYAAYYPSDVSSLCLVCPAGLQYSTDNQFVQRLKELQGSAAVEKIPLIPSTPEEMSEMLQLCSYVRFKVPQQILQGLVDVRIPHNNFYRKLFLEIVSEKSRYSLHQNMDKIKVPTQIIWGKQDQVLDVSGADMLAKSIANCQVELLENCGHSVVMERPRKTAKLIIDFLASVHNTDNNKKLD

[8] = molecular target: T8, Fatty-acid amide hydrolase 2 (Homo sapiens) (UniProt Q6GMR7); assay: Inhibition of human FAAH2 at 10 uM; outline: as §1
T8 sequence (whole entry): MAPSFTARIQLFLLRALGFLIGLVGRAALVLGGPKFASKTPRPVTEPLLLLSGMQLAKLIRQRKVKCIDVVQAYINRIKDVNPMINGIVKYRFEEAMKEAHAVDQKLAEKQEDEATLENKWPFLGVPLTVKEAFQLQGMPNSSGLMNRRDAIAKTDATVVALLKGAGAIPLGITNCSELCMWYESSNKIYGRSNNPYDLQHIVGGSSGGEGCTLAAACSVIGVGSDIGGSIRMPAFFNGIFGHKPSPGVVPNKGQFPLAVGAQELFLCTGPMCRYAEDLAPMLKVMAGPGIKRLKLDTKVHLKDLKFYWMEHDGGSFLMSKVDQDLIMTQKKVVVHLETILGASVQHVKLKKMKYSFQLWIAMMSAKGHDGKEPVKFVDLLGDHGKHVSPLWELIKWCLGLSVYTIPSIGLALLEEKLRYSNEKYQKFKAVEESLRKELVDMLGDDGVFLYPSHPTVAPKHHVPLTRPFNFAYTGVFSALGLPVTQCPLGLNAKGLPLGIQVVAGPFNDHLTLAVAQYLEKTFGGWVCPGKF

Homo sapiens = species on record: Homo sapiens; assay: Selectivity ratio of IC50 for recombinant human FAAH to IC50 for recombinant human MAGL
[9] = molecular target: T9, CES1 (liver carboxylesterase 1) (Homo sapiens, UniProt P23141); assay: as §2; outline: as §1
T9 sequence (P23141 whole entry): T6 sequence (P23141 whole entry)

[10] = Kinetic solubility of the compound at pH 7.4; type: physicochemical; settings: buffer, read-out: Kinetic_solubility

SMILES | IC50 (Monoglyceride lipase) | IC50 [1] | logD [2] | Ratio [3] | also measured
O=C(O[C@H](CCO)C(F)(F)F)N1C[C@@H]2[C@H](C1)[C@H]2c1ccn(-c2ccc(F)cc2)n1 | 582 nM | > 12000 nM | 4.2 | 4570 M⁻¹ s⁻¹ | CLint scaled [4]: < 12 mL/min/kg
O=C(Oc1ccc([N+](=O)[O-])cc1)N1CCC(C(O)(c2ccc3c(c2)OCO3)c2ccc3c(c2)OCO3)CC1 | – | > 11000 nM | 5.1 | – | –
O=C(ON1C(=O)CCC1=O)N1C[C@@H]2[C@H](C1)[C@H]2c1ccn(-c2ccc(F)cc2)n1 | 46 nM | 3600 nM | – | 156 M⁻¹ s⁻¹ | inhibition (INH) (Cocaine esterase): Not Active; inhibition [5]: inactive; inhibition (INH) (Liver carboxylesterase 1): Not Active; logD [6]: 2.6; inhibition [7]: inactive; inhibition [8]: inactive
O=C(O[C@H](CF)C(F)(F)F)N1C[C@@H]2[C@H](C1)[C@H]2c1ccn(-c2ccc(F)cc2)n1 | 26 nM | 1900 nM | 4.3 | 1580 M⁻¹ s⁻¹ | Ratio IC50 (Homo sapiens): 73
CC(OC(=O)N1C[C@@H]2[C@H](C1)[C@H]2c1ccn(-c2ccc(F)cc2)n1)C(F)(F)F (some centres not stated) | 242 nM | > 23000 nM | 4.8 | – | Ratio IC50 (Homo sapiens): > 95
O=C(O[C@@H](CO)C(F)(F)F)N1C[C@@H]2[C@H](C1)[C@H]2c1ccn(-c2ccc(F)cc2)n1 | 890 nM | 26000 nM | 3.9 | – | CLint scaled [4]: < 8 mL/min/kg
O=C(OC[C@@H](O)C(F)(F)F)N1C[C@@H]2[C@H](C1)[C@H]2c1ccn(-c2ccc(F)cc2)n1 | 132 nM | > 30000 nM | 4 | 244 M⁻¹ s⁻¹ | CLint scaled [4]: 9.4 mL/min/kg
O=C(OCC(F)(F)F)N1C[C@@H]2[C@H](C1)[C@H]2c1ccn(-c2ccc(F)cc2)n1 | 445 nM | 970 nM | 4.2 | 103 M⁻¹ s⁻¹ | –
O=C(Oc1ccc([N+](=O)[O-])cc1)N1C[C@@H]2[C@H](C1)[C@H]2c1ccn(-c2ccc(F)cc2)n1 | 24 nM | 18 nM | – | 2880 M⁻¹ s⁻¹ | logD [6]: 4.2
O=C(OC(CO)C(F)(F)F)N1C[C@@H]2[C@H](C1)[C@H]2c1ccn(-c2ccc(F)cc2)n1 (some centres not stated) | 6 nM | 14000 nM | 3.9 | – | –
COC[C@@H](OC(=O)N1C[C@@H]2[C@H](C1)[C@H]2c1ccn(-c2ccc(F)cc2)n1)C(F)(F)F | 354 nM | 1940 nM | 4.2 | 110 M⁻¹ s⁻¹ | –
O=C(OC(C(F)(F)F)C(F)(F)F)N1C[C@@H]2[C@H](C1)[C@H]2c1ccn(-c2ccc(F)cc2)n1 | 1 to 1.4 nM | 4300 nM | 5.6 | 41700 M⁻¹ s⁻¹ | inhibition at 10 µM [9]: 58%; solubility kinetic [10]: < 1 µM; inhibition [7]: 95%; Ratio IC50 (Homo sapiens): 3000 to 4300
